The values that follow come from the RNAGym collection of RNA variant scans (doi:10.1126/science.aae0568).

Fewer inactive variants are shown than the library holds. Some results are limits rather than exact numbers.

The labels stand for the following.
B1: tRNA (parent)
chain: GUUCCGUUGGCGUAAUGGUAACGCGUCUCCCUCCUAAGGAGAAGACUGCGGGUUCGAGUCCCGUACGGAACG

This data set covers variants of B1. Description: yeast fitness relative to wild type (ratio to wild type); higher = fitter; tRNA-Arg(CCU), competitive growth, 37 C, YPD. A digest of the protocol: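 Gene amplicons from the start population and from each of six end populations were read by 100-nucleotide paired-end sequencing. Those end populations came from pooled Saccharomyces cerevisiae strains carrying tRNA-Arg(CCU) gene variants at the native locus, competed in YPD at 37°C for 24 hours. Fitness relative to wild type was worked out from changes in genotype frequencies. Genotypes needed ≥ 100 starting reads, and estimates < 0.5 were set to 0.5.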
As for GUUCCGUUGGAGUAAUGGUAACGCGUCUCCCUCCUAAGGAGAAGACGGCGGGUUCGAGUCCCGCACGGAACG [C11A U47G U64C], the yeast fitness was determined as 0.531.

For the variant GUUUCGUUGGGGUAAUGGUAACGCGUCUUCCUCCUAAGGAGAAGACUGCGGGUUCGAGUCCUGUACCGAACG [C4U C11G C29U C62U G67C], the yeast fitness was at most 0.5.

Regarding GUUCAGUUGGCGUAAUGGUAACGCGUCUCCUUUCUAAGGAGCAGACUGUGGGUUCGAGUCCCGUCCGGAACG [C5A C31U C33U A42C C49U A65C], the yeast fitness was at most 0.5.

On to GUACCGUUGGCGUAAUGGUAAUGCGUCUCCCUCCUAAGAAGAAGACUGCGGGUUCGAGUCCCGUAUGGAACG [U3A C22U G39A C66U], for which the yeast fitness stood at 0.576.

Consider GUUCCGUUGGCAUAAUGGUAACGCGUCUGCCUCCUAAGGAGAAGACUGCGGGUUCGAGUCCCGUAUGGAACG [G12A C29G C66U], for which the yeast fitness turned out to be 0.574.

GUUCCGUUGGCGUAAUGGUAACGCGUCUCCCUCCUAAGGCGAAGACUGCGGGUUCGGGUCCCGUACAGAACG [A40C A57G G67A]: the yeast fitness turned out to be 0.554.

With GUUCCGUUGGCGUAAUGGUAACGCGUCUCUCUCCUAAGGAGAAGACUGCGGGUUCGAGUCGCGUCCGGAACG [C30U C61G A65C], the yeast fitness was at most 0.5.

On to GUUCCGUUGGCGUAAUGGUAACGCGUCUCCAUCCUAAGGAGAAGACUGCGGGUUCGCGUCCCGUACGGAACG [C31A A57C], for which the yeast fitness is 0.544.

In the case of GUUCCGUUGGCGUAAUGGUAACGCGUUUCCCUCCUAAGGAGAAGACUGCGGGUUCGAGUCCCGUACGGUACG [C27U A69U], the yeast fitness turned out to be 1.02.

For the variant GUUCAGUUGGCGUAAUGCUAACGCGUCUCCCUCCUAAGGAGAAGACUGCAGGUUCGAGUCCCGUACGGAACG [C5A G18C G50A], the yeast fitness was at most 0.5.

In the case of GUUCCGUUGGCGUAAUGGUAACGCGUCUCCCUCCUAAGGAGAAGACUGCGGGUUCGACCCCCGUACGGUACG [G58C U59C A69U], the yeast fitness turned out to be 0.679.

For GUUCCGUUGGCGUAAUCGUAACGCGUCUCCCUGCUAAGGAGAAGACUGCGGGUUCGAGUCCCGUACGGAGCG [G17C C33G A70G], the yeast fitness is at most 0.5.

Turning to GUUCCGUUGGCGUAAUGGUAACGCGUCUCCGUCCUAAGGAGAAGGCAGCGGGUUCGAGUCCCGUACGGAACG [C31G A45G U47A], the yeast fitness was found to be 0.893.

GUACCGUUGGCGUAAUGACAACGCGUGUCCCUCCUAAGGAGAAGACUGCGGGUUCGAGUCACGGACGGAACG [U3A G18A U19C C27G C61A U64G]: the yeast fitness is at most 0.5.

Take GUUCCGUUGGCGUAAUGGUAACGCGUCUCCCUCCUAAGGAGAAGACUGUGGGUGCGAGUCCCGUACGGAACG [C49U U54G]: the yeast fitness came out at 0.562.

As to GUUCCGUAGGCGUAAUAGCAACGCGUCUCCCUCCUAAGGAGAAGACUGCGGGUUCGAGUCCCGUACGGAACG [U8A G17A U19C], the yeast fitness amounted to 0.586.

As to GUUCCGUUGGCGUAAUGGUAACGCGUCUCCCUCCGAAGGAGAAGACUGCGGGUUCGAGUCCGGUACGGAACG [U35G C62G], the yeast fitness is 0.597.

As for GUUCCGUUGGCGUAAUGGUAACGCGCCUCCAUCCUAAGGAGUAGACUGCGGGUUCGAGUCCCGUACGGAACG [U26C C31A A42U], the yeast fitness was found to be 0.9.

Consider GUUCCGUUGGCAUAAUGGUAGCGCGUCUCCCUCCUAAGAAGAAGGCUGCAGGUUCGAGUCCCGUACGGUACG [G12A A21G G39A A45G G50A A69U], for which the yeast fitness is at most 0.5.

With GUUCCGUUGGCGUAAUGGUAACGGGUCUCCCUCCUGAGGAGAAGGCUGCGGGUUCGAGUCCCGUACGGAACG [C24G A36G A45G], the yeast fitness was at most 0.5.

For GUUGGGUUGGCGUAAUGGUAACGCGUCUACCUCUUAAGGAGUAGACUGCCGGUUCGAGUCCCGUACGCGACG [C4G C5G C29A C34U A42U G50C G68C A69G], the yeast fitness was 0.58.

As to GUUCCGUUGGCGUAAUGGUACCGUGUCUCCCACCUAAGGAGAAGACUGCGGGUUCGAGUCCGAUACGGAACG [A21C C24U U32A C62G G63A], the yeast fitness was at most 0.5.

GUUCCGUUGACGUAAUGGUAACGCGUCUCCCACCUAAGGAGAAGACUGCGGGUUCGAGUCCCGUACGGAACG [G10A U32A]: the yeast fitness is 0.601.

On to GUUCCGUUGGCGUAAUAGUAACGCGUCUCCCUCCUAAGCAGAAGACUGCGGGUUCCAGUCCCGUACGGAACG [G17A G39C G56C], for which the yeast fitness was at most 0.5.

For the variant GUUCCGUUGGCGUAAUGGUAACGCGUCUGCCUCCUAAGGAGAACACUGAGGGUUCGAGUCCCGCACGGAACG [C29G G44C C49A U64C], the yeast fitness was at most 0.5.

With GUUCCAUUGGCGAGAUGGUAACGCGUCUCCCUCCUAAGGACAAGACUGCGGGUUCGAGUCCCGUACGGAACG [G6A U13A A14G G41C], the yeast fitness was at most 0.5.

Take GUUCCGUUGGCGAAAUGGUAACGCGUUUCCCUCCUACGGAGAAGACUGCGGGUUCGAGUCUCGUACGGAACG [U13A C27U A37C C61U]: the yeast fitness was at most 0.5.

Turning to GAUCCGUUCGCGUAAUGGUAACGCGUCUCCCUCCUAAGGAGAAGACUGCAGGUUCGAGUCCCGAACGGAACG [U2A G9C G50A U64A], the yeast fitness was at most 0.5.

Consider GUUCCGUUGGUAUAAUGGUAACGCGUUUCCCUCCUAAGGAGAAGACUGCGGAUUCGAGUCCUGUACGGAACG [C11U G12A C27U G52A C62U], for which the yeast fitness was at most 0.5.

For GUUCCGUUGGCGUAAUGGUAACGCGUCUCCCUCCUAAGGGGAAGACUGCGGGUUCGACUCGCGUCCGGAACG [A40G G58C C61G A65C], the yeast fitness was at most 0.5.

With GUUCUGUUGGCGUAAUGGUAGCGCGUCUCCCUCCUAAGGAGUAGACUGCGGGUUCGAAUCCCGUACGGAACG [C5U A21G A42U G58A], the yeast fitness is 1.02.

For the variant GUUCCGUUGGUGAAAUGGUAACGCGUCUCCCUCCUAAGGAGAAGACUGCGGGUUCGUGUCCCGGGCGGAACG [C11U U13A A57U U64G A65G], the yeast fitness is at most 0.5.

Take GUUCCGUUGGCGUAAUGGUAACGCGUCUCCCUCCUAAGGAGAAGACUGUGGGUUCGAGUCCCGUCCGGAGCG [C49U A65C A70G]: the yeast fitness was 0.768.

Consider GUUCUGUUGGCGUAAUGGUAGCGCGUUUCCCUCCUAAGGAAAAGACUGCGGGUUCGAGUCCCGUACGGAACG [C5U A21G C27U G41A], for which the yeast fitness was at most 0.5.

For GUUCCGUUGGCGUAAUGGUAACGCGUCUCCCUCCUAAGGAGAAGACUGCGGGUUCGGGACCCGGACGGAACG [A57G U59A U64G], the yeast fitness was at most 0.5.

Take GUCCCGUUGGCGUAAUGGUAACGUGUCUCCCUCCUCAGGAGAAGACUGCGGGUUCGAGUCCCAUACGGAACG [U3C C24U A36C G63A]: the yeast fitness was at most 0.5.

As to GUUCCGUUGGCGUAAUGGUAACGCGUCUCCCUCCAAAGGAGAAGACUGCGGGUUCGAGUCGCGUACGGAACG [U35A C61G], the yeast fitness is at most 0.5.

As to GUUCCGUUGGCGUAAUGGUAACGCGUCUCCCUCCUAAGGAGGAGACUGCGGGUUCGAGUCCCGUACGGAUCG [A42G A70U], the yeast fitness is 0.941.
